Assay results from paper PMC12722729 (Scientific Reports, 2025).
Where “and” joins values, the source holds several entries; their conditions need not be identical. Identical values can stand only once. Like-named read-outs stand apart in the source and are kept apart here.

How the values were obtained:
Jurkat cells [1] = assay: MTT cytotoxicity assay, Jurkat cells; format: cell-based, human; conditions: 24 h, read-out: IC50 for Jurkat cell proliferation
How it was run: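 Jurkat E6-1 cells were grown in RPMI-1640 with L-glutamine, 10% FBS and 1% penicillin-streptomycin at 37 °C and 5% CO2. The test compound was diluted 1:2 serially in medium from a top concentration of 10 or 5 µM. Cells at a final 1 × 10⁶ cells/mL were exposed for 24 h. MTT was added (final 0.45 mg/mL) for 4 h at 37 °C, formazan was dissolved in DMSO, and OD was read at 570 nm. IC50 was taken as 50% growth inhibition. Three independent experiments, mean ± SEM.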

WIL2-NS cells = assay: MTT cytotoxicity and selectivity index, WIL2-NS cells; format: cell-based, human; conditions: IC50 WIL2-NS compared to IC50 Jurkat
Jurkat cells [2] = assay: Annexin V-FITC/propidium iodide labelling; format: cell-based, human; conditions: 24 h, each compound at its IC50, mean ± SEM
How it was run: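 Cells were spun at 220 x g for 5 min at 4 °C and washed in chilled PBS. They were stained with Annexin V-FITC in binding buffer for 13 min at room temperature in the dark, then with PI for 2 min. Samples were diluted in binding buffer and analysed by flow cytometry.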

caspase-8 = assay: CaspGLOW active caspase staining, caspase-8; format: cell-based, human; conditions: Jurkat, OC2 at IC50, 2 and 4 h
How it was run: (§1)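 Jurkat E6-1 cells in RPMI-1640 with 10% FBS at 1 × 10⁶ cells/mL were exposed to the test compound for 2 or 4 h. Cells were washed, resuspended in fresh medium and stained 1 h at 37 °C with a FITC-conjugated inhibitor: IETD-FMK (caspase-8), LEHD-FMK (caspase-9) or DEVD-FMK (caspase-3). After washing, cells were read by flow cytometry. Mean ± SEM of 3 replicates; ANOVA/Tukey versus untreated.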

Jurkat cells [3] = assay: NAC pre-treatment followed by Annexin V-FITC/PI; format: cell-based, human; conditions: 20 or 50 µM NAC 1 h, then OC2 at IC50 24 h
p21 = assay: Western blot, p21; format: cell-based, human; conditions: Jurkat, OC2 at IC50, 0.5-6 h
How it was run: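 Jurkat cells at 1 × 10⁶ cells/mL were treated for 0.5 to 6 h, then washed in ice-cold PBS and lysed in RIPA buffer (spun 13500 rpm, 30 min, 4 °C). Protein was measured by Bradford assay and 25 µg per lane run on SDS-PAGE, then transferred to PVDF. Blots were blocked in 5% BSA/TBS-T for 1.5 h, given primary antibody overnight at 4 °C and HRP anti-rabbit for 1 h, then detected by ECL. β-actin served as loading control; band intensity is in arbitrary units, n = 3.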

Jurkat cells [4] = assay: Cell cycle checkpoint analysis; format: cell-based, human; conditions: OC2 at IC50, 2 and 4 h
caspase-3 = assay: CaspGLOW active caspase staining, caspase-3; format: cell-based, human; conditions: Jurkat, OC2 at IC50, 4 h
How it was run: as §1

cleaved-PARP = assay: Western blot, cleaved-PARP; format: cell-based, human; conditions: Jurkat, OC2 at IC50, 0.5-6 h
How it was run: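 Jurkat cells (1 × 10⁶ cells/mL) were treated with the test compound at its IC50 for 0.5–6 h. Cells were washed in ice-cold PBS and lysed in RIPA, and lysates were cleared at 13500 rpm for 30 min at 4 °C; protein was measured by Bradford. 25 µg per lane was run on SDS-PAGE and transferred to PVDF. Membranes were blocked in 5% BSA/TBS-T for 1.5 h, given primary antibody overnight at 4 °C and HRP anti-rabbit for 1 h, and developed by ECL. β-actin served as loading control. Three independent replicates, arbitrary units, mean ± SEM.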

caspase-9 = assay: CaspGLOW active caspase staining, caspase-9; format: cell-based, human; conditions: Jurkat, OC2 at IC50, 2 and 4 h
How it was run: as §1

Jurkat cells [5] = assay: DHE staining, intracellular ROS; format: cell-based, human; conditions: OC2 at IC50, 1-6 h
Jurkat cells [6] = assay: TMRE staining, mitochondrial membrane potential; format: cell-based, human
[7] = cited from earlier work
K562 cells = conditions: cited from earlier work

COc1cc([C@@H]2c3cc4c(cc3[C@@H](O[C@@H]3O[C@@H]5CO[C@@H](C)O[C@H]5[C@H](O)[C@H]3O)[C@H]3COC(=O)[C@H]23)OCO4)cc(OC)c1O [ETO, Etoposide, reference compound]
IC50 (Jurkat cells [1]; Homo sapiens, Jurkat): 0.87 ± 0.06 µM

CC(C)N(C(=S)[S][Sn]([S]C(=S)N(C(C)C)C(C)C)([c]1ccccc1)[c]1ccccc1)C(C)C [OC1, Diphenyltin(IV) diisopropyl dithiocarbamate]
Selectivity index (SI) (WIL2-NS cells): 0.37 | Percentage of apoptotic events (Jurkat cells [2]): 68.1 ± 4.2% | IC50 (Jurkat cells [1]; MTT, mean ± S.E.M): 7.1 ± 0.6 µM

CC(C)N(C(=S)[S][Sn]([c]1ccccc1)([c]1ccccc1)[c]1ccccc1)C(C)C [OC2, Triphenyltin(IV) diisopropyl dithiocarbamate]
Caspase-8 activation (caspase-8): remained unchanged compared to the control up to 4 h | Selectivity index (SI) (WIL2-NS cells): 5.5 | Percentage of apoptotic events (Jurkat cells [2]): 55.6 ± 5.0% and 55% and 55.6 ± 4.95% | Apoptotic cells after NAC pre-treatment (Jurkat cells [3]): significantly decreased the number of apoptotic cells | p21 protein expression (p21): statistically significant (p < 0.05) at later time points (4 and 6 h) | Cell cycle distribution (Jurkat cells [4]): halted the Jurkat cell cycle in the G0/G1 phase | Caspase-3 positive cells (caspase-3): significant increase in caspase-3 positive cells | Cleaved-PARP protein expression (cleaved-PARP): marked rise (p < 0.05) at 6 h | IC50 (Jurkat cells [1]; MTT, mean ± S.E.M): 0.1 ± 0.01 µM | Cells with active caspase-9 (caspase-9): steadily increased from 2 to 4 h post-treatment | Intracellular ROS production (Jurkat cells [5]): time-dependent increase in ROS production | TMRE-negative cells (loss of ΔΨm) (Jurkat cells [6]; OC2 at IC50, 1 h): slight increase in TMRE-negative cells | TMRE-negative cells (loss of ΔΨm) (Jurkat cells [6]; OC2 at IC50, 2 h): 33.0 ± 4.5% | TMRE-negative cells (loss of ΔΨm) (Jurkat cells [6]; OC2 at IC50, 4 h): 37.4 ± 2.4% | TMRE-negative cells (loss of ΔΨm) (Jurkat cells [6]; OC2 at IC50, 6 h): 43.2 ± 5.5% | Predicted CaCo2 permeability / intestinal absorption ([7]; ADMETlab prediction): might possess good intestinal absorption | Inhibition of major CYP450 enzymes (predicted) ([7]; in silico): predicted not to inhibit any major CYP450 enzymes | Mutagenic and carcinogenic potential (predicted) ([7]; in silico): may lack mutagenic and carcinogenic potential | P-gp substrate or inhibitor (predicted) ([7]; in silico): unlikely to be a substrate or inhibitor of P-gp | Skin sensitization or liver injury (predicted) ([7]; in silico): might not cause skin sensitization or liver injury | ROS levels, K562 (K562 cells; IC50 dose, 6 h): substantial elevation in ROS levels (p < 0.05) | Apoptotic cells, K562 (K562 cells; at IC50 concentration): 57.1 ± 4.5% | Cell cycle progression, K562 (K562 cells): blocking cell cycle progression at the S phase checkpoint | Selectivity index (SI), K562 cells (K562 cells): 1 | IC50 (K562 cells; read-out: IC50 (inhibiting 50% of cell growth), K562 cells): 0.55 µM

C=CCN(CC=C)C(=S)[S][Sn]([S]C(=S)N(CC=C)CC=C)([c]1ccccc1)[c]1ccccc1 [OC3, Diphenyltin(IV) diallyl dithiocarbamate]
Selectivity index (SI) (WIL2-NS cells): 0.42 | Percentage of apoptotic events (Jurkat cells [2]): 86.7 ± 2.9% | IC50 (Jurkat cells [1]; MTT, mean ± S.E.M): 2.8 ± 0.13 µM

C=CCN(CC=C)C(=S)[S][Sn]([c]1ccccc1)([c]1ccccc1)[c]1ccccc1 [OC4, Triphenyltin(IV) diallyl dithiocarbamate]
Selectivity index (SI) (WIL2-NS cells): 1 | Percentage of apoptotic events (Jurkat cells [2]): 84.5 ± 5.3% | IC50 (Jurkat cells [1]; MTT, mean ± S.E.M): 0.2 ± 0.01 µM

CCN(CC)C(=S)[S][Sn]([c]1ccccc1)([c]1ccccc1)[c]1ccccc1 [OC5, Triphenyltin(IV) diethyldithiocarbamate]
Selectivity index (SI) (WIL2-NS cells): 0.57 | Percentage of apoptotic events (Jurkat cells [2]): 73.4 ± 4.8% | IC50 (Jurkat cells [1]; MTT, mean ± S.E.M): 0.35 ± 0.01 µM
